Measurements from ChEMBL document CHEMBL3797163, “Tryptic Stability of Synthetic Bactenecin Derivatives Is Determined by the Side Chain Length of Cationic Residues and the Peptide Conformation” (J Med Chem, 2016).
Values after ≈ are worked out from the molar mass of the structure shown. Square brackets hold non-standard residues; d marks the D form. Peptide text beside a SMILES is read from it. hArg = N=C(N)NCCCC[C@H](N)C(=O)O; Orn = NCCC[C@H](N)C(=O)O; Dab = NCC[C@H](N)C(=O)O

Legend:
[1] = Stability of compound assessed as bovine trypsin mediated degradation at 2 to 5 mM after 2 hrs by HPLC/MS analysis; assay type: ADME, Bos taurus; details: cattle, isolated protein, 5000 µM
Outline: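 Bovine pancreatic trypsin (salt-free) was freshly dissolved at 1 mg per 50 mL in 0.1 M NH4HCO3, pH 8.2, and added to peptide, which was diluted from 2˗5 mM stocks to a final 60 µM. Reactions were shaken at 37 °C and sampled at 2 h and 24 h. Aliquots were quenched with acetic acid/TFA and analysed by RP-HPLC (C18, 220 nm) and direct-injection ESI-MS. No-enzyme samples served as controls.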

Escherichia coli = assay: Antimicrobial activity against Escherichia coli O157:H7 incubated overnight by microdilution method; assay type: functional
Outline: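 Broth microdilution in Mueller-Hinton broth. Peptides were serially diluted twofold in water at 2× final concentration and mixed 1:1 with bacteria in 2× MHB, giving a final inoculum of 2-7 × 10^5 CFU/mL. Plates were incubated overnight at 37 °C. MIC was read as the lowest concentration with no visible growth.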

Acinetobacter baumannii = assay: Antimicrobial activity against Acinetobacter baumannii ATCC 17978 incubated overnight by microdilution method; assay type: functional
Outline: (§1)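 Broth microdilution in Mueller-Hinton broth. Peptides were serially diluted 2-fold in water at twice the final concentration, then mixed 1:1 with bacteria in 2× MHB to a final 2˗7 × 10^5 CFU/mL. Plates were incubated overnight at 37 °C. MIC was taken as the lowest concentration showing no growth.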

Bacillus subtilis = assay: Antimicrobial activity against Bacillus subtilis C626 incubated overnight by microdilution method; assay type: functional; outline: as §1
Staphylococcus aureus = assay: Antimicrobial activity against Staphylococcus aureus C622 incubated overnight by microdilution method; assay type: functional; outline: as §1

Compound | Stability [1] | MIC (Escherichia coli) [µM] | MIC (Acinetobacter baumannii) [µM] | MIC (Bacillus subtilis) [µM] | MIC (Staphylococcus aureus) [µM]
CC[C@@H](C)[C@@H](NC(=O)[C@@H](Cc1c[nH]c2ccccc12)NC(=O)[C@@H](CCCCN)NC(=O)[C@@H](Cc1c[nH]c2ccccc12)NC(=O)[C@@H](Cc1c[nH]c2ccccc12)NC(=O)[C@@H](CCCNC(=N)N)NC(=O)[C@H](N)CCCCN)C(=O)N[C@H](CCCNC(=N)N)C(=O)N[C@H](Cc1c[nH]c2ccccc12)C(N)=O | Stable |  |  |  | 
N=C(N)NCCC[C@H](NC(=O)[C@H](CCCNC(=N)N)NC(=O)[C@H](Cc1c[nH]c2ccccc12)NC(=O)[C@H](Cc1c[nH]c2ccccc12)NC(=O)[C@H](CCCCN)NC(=O)[C@H](Cc1c[nH]c2ccccc12)NC(=O)[C@H](Cc1c[nH]c2ccccc12)NC(=O)[C@H](CCCNC(=N)N)NC(=O)[C@@H](N)CCCCN)C(N)=O | Unstable | 2.5 (≈ 3.72 µg/mL) | 40 (≈ 59.5 µg/mL) | 40 (≈ 59.5 µg/mL) | 5 (≈ 7.43 µg/mL)
CC[C@H](C)[C@H](NC(=O)[C@H](Cc1c[nH]c2ccccc12)NC(=O)[C@H](CCCCN)NC(=O)[C@H](Cc1c[nH]c2ccccc12)NC(=O)[C@H](Cc1c[nH]c2ccccc12)NC(=O)[C@H](CCCNC(=N)N)NC(=O)[C@@H](N)CCCCN)C(=O)N[C@@H](CCCNC(=N)N)C(=O)N[C@@H](Cc1c[nH]c2ccccc12)C(N)=O | Unstable | 1.25 (≈ 1.8 µg/mL) | 5 (≈ 7.22 µg/mL) | 20 (≈ 28.9 µg/mL) | 5 (≈ 7.22 µg/mL)
N=C(N)NCCC[C@@H](N)C(=O)N[C@H](CCCNC(=N)N)C(=O)N[C@H](Cc1c[nH]c2ccccc12)C(=O)N[C@H](Cc1c[nH]c2ccccc12)C(=O)N[C@H](CCCCN)C(=O)N[C@H](Cc1c[nH]c2ccccc12)C(=O)N[C@H](Cc1c[nH]c2ccccc12)C(=O)N[C@H](CCCNC(=N)N)C(=O)N[C@H](CCCCN)C(N)=O | Stable | 1.25 (≈ 1.86 µg/mL) |  | 20 (≈ 29.7 µg/mL) | 5 (≈ 7.43 µg/mL)
N=C(N)NCCC[C@@H](NC(=O)[C@@H](CCCNC(=N)N)NC(=O)[C@@H](Cc1c[nH]c2ccccc12)NC(=O)[C@@H](Cc1c[nH]c2ccccc12)NC(=O)[C@@H](CCCCN)NC(=O)[C@@H](Cc1c[nH]c2ccccc12)NC(=O)[C@@H](Cc1c[nH]c2ccccc12)NC(=O)[C@@H](CCCNC(=N)N)NC(=O)[C@H](N)CCCCN)C(N)=O | Stable | 1.25 (≈ 1.86 µg/mL) | 20 (≈ 29.7 µg/mL) | 20 (≈ 29.7 µg/mL) | 5 (≈ 7.43 µg/mL)
CC[C@@H](C)[C@@H](NC(=O)[C@@H](CCCNC(=N)N)NC(=O)[C@H](N)Cc1c[nH]c2ccccc12)C(=O)N[C@H](Cc1c[nH]c2ccccc12)C(=O)N[C@H](CCCCN)C(=O)N[C@H](Cc1c[nH]c2ccccc12)C(=O)N[C@H](Cc1c[nH]c2ccccc12)C(=O)N[C@H](CCCNC(=N)N)C(=O)N[C@H](CCCCN)C(N)=O | Stable |  |  |  | 
CN[C@@H](CC(C)C)C(=O)N[C@H]1C(=O)N[C@@H](CC(N)=O)C(=O)N[C@H]2C(=O)N[C@H]3C(=O)N[C@H](C(=O)N[C@@H](C(=O)O)c4cc(O)cc(O)c4-c4cc3ccc4O)[C@H](O)c3ccc(c(Cl)c3)Oc3cc2cc(c3O[C@H]2O[C@@H](CO)[C@H](O)[C@@H](O)[C@@H]2O[C@@H]2C[C@@](C)(N)[C@@H](O)[C@@H](C)O2)Oc2ccc(cc2Cl)[C@H]1O |  | > 32 | > 32 | 1 (≈ 1.45 µg/mL) | 1 (≈ 1.45 µg/mL)
N=C(N)NCCCC[C@H](NC(=O)[C@H](CCCCNC(=N)N)NC(=O)[C@H](Cc1c[nH]c2ccccc12)NC(=O)[C@@H](Cc1c[nH]c2ccccc12)NC(=O)[C@@H](CCCN)NC(=O)[C@@H](Cc1c[nH]c2ccccc12)NC(=O)[C@H](Cc1c[nH]c2ccccc12)NC(=O)[C@H](CCCCNC(=N)N)NC(=O)[C@H](N)CCCN)C(N)=O | Unstable | 2.5 (≈ 3.75 µg/mL) | 40 (≈ 60 µg/mL) | 40 (≈ 60 µg/mL) | 5 (≈ 7.5 µg/mL)
N=C(N)NCCCC[C@H](NC(=O)[C@H](CCCCNC(=N)N)NC(=O)[C@H](Cc1c[nH]c2ccccc12)NC(=O)[C@@H](Cc1c[nH]c2ccccc12)NC(=O)[C@@H](CCN)NC(=O)[C@@H](Cc1c[nH]c2ccccc12)NC(=O)[C@H](Cc1c[nH]c2ccccc12)NC(=O)[C@@H](CCCCNC(=N)N)NC(=O)[C@@H](N)CCN)C(N)=O | Unstable | 2.5 (≈ 3.68 µg/mL) | 40 (≈ 58.9 µg/mL) | 40 (≈ 58.9 µg/mL) | 5 (≈ 7.36 µg/mL)
N=C(N)NCCCC[C@H](NC(=O)[C@@H](CCCCNC(=N)N)NC(=O)[C@H](Cc1c[nH]c2ccccc12)NC(=O)[C@H](Cc1c[nH]c2ccccc12)NC(=O)[C@H](CCCCNC(=N)N)NC(=O)[C@H](Cc1c[nH]c2ccccc12)NC(=O)[C@@H](Cc1c[nH]c2ccccc12)NC(=O)[C@@H](CCCCNC(=N)N)NC(=O)[C@@H](N)CCCCNC(=N)N)C(N)=O | Unstable | 2.5 (≈ 4.03 µg/mL) | 20 (≈ 32.3 µg/mL) | 10 (≈ 16.1 µg/mL) | 2.5 (≈ 4.03 µg/mL)
CC[C@H](C)[C@H](NC(=O)[C@H](Cc1c[nH]c2ccccc12)NC(=O)[C@H](CCCNC(=N)N)NC(=O)[C@H](Cc1c[nH]c2ccccc12)NC(=O)[C@H](Cc1c[nH]c2ccccc12)NC(=O)[C@H](CCCCN)NC(=O)[C@@H](N)CCCNC(=N)N)C(=O)N[C@@H](CCCCN)C(=O)N[C@@H](Cc1c[nH]c2ccccc12)C(N)=O (H-RKWWRWIKW-NH2) | Unstable | 1.25 (≈ 1.8 µg/mL) | 5 (≈ 7.22 µg/mL) | 20 (≈ 28.9 µg/mL) | 2.5 (≈ 3.61 µg/mL)
N=C(N)NCCC[C@H](NC(=O)[C@H](Cc1c[nH]c2ccccc12)NC(=O)[C@H](Cc1c[nH]c2ccccc12)NC(=O)[C@H](CCCCN)NC(=O)[C@@H](N)CCCNC(=N)N)C(=O)N[C@@H](Cc1c[nH]c2ccccc12)C(=O)N[C@@H](Cc1c[nH]c2ccccc12)C(=O)N[C@@H](CCCCN)C(=O)N[C@@H](CCCCN)C(N)=O (H-RKWWRWWKK-NH2) | Unstable | 2.5 (≈ 3.65 µg/mL) | > 40 | > 40 | 10 (≈ 14.6 µg/mL)
CC[C@H](C)[C@H](NC(=O)[C@H](Cc1c[nH]c2ccccc12)NC(=O)[C@H](CCN)NC(=O)[C@H](Cc1c[nH]c2ccccc12)NC(=O)[C@H](Cc1c[nH]c2ccccc12)NC(=O)[C@H](CCN)NC(=O)[C@@H](N)CCN)C(=O)N[C@@H](CCN)C(=O)N[C@@H](Cc1c[nH]c2ccccc12)C(N)=O (H-[Dab][Dab]WW[Dab]WI[Dab]W-NH2) | Unstable | 2.5 (≈ 3.19 µg/mL) | 5 (≈ 6.38 µg/mL) | 10 (≈ 12.8 µg/mL) | 2.5 (≈ 3.19 µg/mL)
NCC[C@H](NC(=O)[C@H](CCN)NC(=O)[C@H](Cc1c[nH]c2ccccc12)NC(=O)[C@H](Cc1c[nH]c2ccccc12)NC(=O)[C@H](CCN)NC(=O)[C@H](Cc1c[nH]c2ccccc12)NC(=O)[C@H](Cc1c[nH]c2ccccc12)NC(=O)[C@H](CCN)NC(=O)[C@@H](N)CCN)C(N)=O (H-[Dab][Dab]WW[Dab]WW[Dab][Dab]-NH2) | Stable | 2.5 (≈ 3.16 µg/mL) | 80 (≈ 101 µg/mL) | 20 (≈ 25.2 µg/mL) | 5 (≈ 6.31 µg/mL)
CC[C@H](C)[C@H](NC(=O)[C@H](Cc1c[nH]c2ccccc12)NC(=O)[C@H](CCN)NC(=O)[C@H](Cc1c[nH]c2ccccc12)NC(=O)[C@H](Cc1c[nH]c2ccccc12)NC(=O)[C@H](CCCCNC(=N)N)NC(=O)[C@@H](N)CCN)C(=O)N[C@@H](CCCCNC(=N)N)C(=O)N[C@@H](Cc1c[nH]c2ccccc12)C(N)=O (H-[Dab][hArg]WW[Dab]WI[hArg]W-NH2) | Unstable | 1.25 (≈ 1.77 µg/mL) | 5 (≈ 7.08 µg/mL) | 20 (≈ 28.3 µg/mL) | 5 (≈ 7.08 µg/mL)
CC[C@H](C)[C@H](NC(=O)[C@H](Cc1c[nH]c2ccccc12)NC(=O)[C@H](CCCN)NC(=O)[C@H](Cc1c[nH]c2ccccc12)NC(=O)[C@H](Cc1c[nH]c2ccccc12)NC(=O)[C@H](CCCN)NC(=O)[C@@H](N)CCCN)C(=O)N[C@@H](CCCN)C(=O)N[C@@H](Cc1c[nH]c2ccccc12)C(N)=O (H-[Orn][Orn]WW[Orn]WI[Orn]W-NH2) | Unstable | 1.25 (≈ 1.66 µg/mL) | 10 (≈ 13.3 µg/mL) | 10 (≈ 13.3 µg/mL) | 5 (≈ 6.66 µg/mL)
NCCC[C@H](NC(=O)[C@H](CCCN)NC(=O)[C@H](Cc1c[nH]c2ccccc12)NC(=O)[C@H](Cc1c[nH]c2ccccc12)NC(=O)[C@H](CCCN)NC(=O)[C@H](Cc1c[nH]c2ccccc12)NC(=O)[C@H](Cc1c[nH]c2ccccc12)NC(=O)[C@H](CCCN)NC(=O)[C@@H](N)CCCN)C(N)=O (H-[Orn][Orn]WW[Orn]WW[Orn][Orn]-NH2) | Unstable | 2.5 (≈ 3.33 µg/mL) | > 80 | 40 (≈ 53.3 µg/mL) | 20 (≈ 26.7 µg/mL)
CC[C@H](C)[C@H](NC(=O)[C@H](Cc1c[nH]c2ccccc12)NC(=O)[C@H](CCCN)NC(=O)[C@H](Cc1c[nH]c2ccccc12)NC(=O)[C@H](Cc1c[nH]c2ccccc12)NC(=O)[C@H](CCCCNC(=N)N)NC(=O)[C@@H](N)CCCN)C(=O)N[C@@H](CCCCNC(=N)N)C(=O)N[C@@H](Cc1c[nH]c2ccccc12)C(N)=O (H-[Orn][hArg]WW[Orn]WI[hArg]W-NH2) | Unstable | 1.25 (≈ 1.8 µg/mL) | 5 (≈ 7.22 µg/mL) | 20 (≈ 28.9 µg/mL) | 5 (≈ 7.22 µg/mL)
CC[C@H](C)[C@H](NC(=O)[C@H](Cc1c[nH]c2ccccc12)NC(=O)[C@H](CCCCNC(=N)N)NC(=O)[C@H](Cc1c[nH]c2ccccc12)NC(=O)[C@H](Cc1c[nH]c2ccccc12)NC(=O)[C@H](CCCCNC(=N)N)NC(=O)[C@@H](N)CCCCNC(=N)N)C(=O)N[C@@H](CCCCNC(=N)N)C(=O)N[C@@H](Cc1c[nH]c2ccccc12)C(N)=O (H-[hArg][hArg]WW[hArg]WI[hArg]W-NH2) | Unstable | 2.5 (≈ 3.89 µg/mL) | 5 (≈ 7.78 µg/mL) | 5 (≈ 7.78 µg/mL) | 2.5 (≈ 3.89 µg/mL)
